The AC50 is the concentration giving half of the maximal activity seen.

From PubChem BioAssay AID977615 (Broad Institute, 2014) come the findings set out here.

Each structure is given as a SMILES string. Values joined by “and” are separate entries in the source; they are usually repeats but may differ in a detail not shown here. Equal entries are not always repeated. Active and inactive are the calls of the source.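 Rule for the calls: active = cell killing with fitted AC50 at or below twice the top valid dose for that sample; inconclusive = flat curve losing 30 to 70% signal, or bad fit; inactive = the rest.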 Some results are limits rather than exact numbers.

The subject of test [1] is HEK293T viability, CellTiter-Glo ATP luminescence, 72 h. Put plainly: HEK293T cell cytotoxicity, dose response, cytotoxicity control, CellTiter-Glo luminescence, dry powder, set 17 (AID 977615). The method in brief:
(§1)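 Assay system – HEK293T cells · Quantity – 2000 HEK293T cells seeded per well · Measured by – CellTiter-Glo luminescence of cellular ATP, read at room temperature · Schedule – 24 h attachment, 72 h compound exposure, 37 °C, 5% CO2 · Buffer or medium – DMEM growth medium supplemented with 10% FBS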
(Cellular ATP, detected with luciferase, serves as a proxy for viable cell number.)

Assay in test [2]: as above
The note with it: HEK293T viability, CellTiter-Glo ATP luminescence, 72 h; at 26 µM (top of the series). The method in brief:
as §1

For the compound `C[C@@H](O)C#Cc1ccc2c(c1)O[C@H](CN(C)Cc1ccc(-c3ccccc3)cc1)[C@@H](C)CN([C@@H](C)CO)S2(=O)=O`, the half-maximal activity concentration (AC50) in test [1] was 25900 nM. For the compound `C[C@H]1CN([C@@H](C)CO)S(=O)(=O)c2ccc(Br)cc2O[C@H]1CN(C)Cc1ccc(-c2ccccc2)cc1`, the activity change, negative = cytotoxic in test [2] was -0.919% (inactive).

As to `C[C@@H]1CN([C@H](C)CO)S(=O)(=O)c2ccc(C#C[C@@H](C)O)cc2O[C@@H]1CN(C)Cc1ccc(-c2ccccc2)cc1`, in test [2], the activity change, negative = cytotoxic was 2.1% (inactive). As for `COc1ccccc1-c1ccc(CN(C)C[C@@H]2Oc3cc(C#C[C@@H](C)O)ccc3S(=O)(=O)N([C@@H](C)CO)C[C@@H]2C)cc1`, in test [1], the AC50 was 1350 nM.

As for `C[C@@H](O)C#Cc1ccc2c(c1)O[C@@H](CN(C)Cc1ccc(-c3cccc(Cl)c3)cc1)[C@@H](C)CN([C@@H](C)CO)S2(=O)=O`, in test [1], the AC50 was 2080 nM. Still for that read-out and setting: the figure for `C[C@@H](O)C#Cc1ccc2c(c1)O[C@@H](CN(C)Cc1ccc(-c3ccccc3Cl)cc1)[C@@H](C)CN([C@@H](C)CO)S2(=O)=O` is 364 nM; for `Cc1ccc(-c2ccc(CN(C)C[C@@H]3Oc4cc(C#C[C@@H](C)O)ccc4S(=O)(=O)N([C@@H](C)CO)C[C@@H]3C)cc2)cc1` it is 1540 nM; for `COc1ccc(-c2ccc(CN(C)C[C@@H]3Oc4cc(C#C[C@@H](C)O)ccc4S(=O)(=O)N([C@@H](C)CO)C[C@@H]3C)cc2)cc1` it is 1580 nM. Regarding `C[C@@H]1CN([C@@H](C)CO)S(=O)(=O)c2ccc(C#C[C@@H](C)O)cc2O[C@@H]1CN(C)Cc1ccc(-c2ccccc2)cc1`, the activity change, negative = cytotoxic in test [2] is -8.45% (inactive). `C[C@H](CO)N1C[C@H](C)[C@H](CN(C)Cc2ccc(-c3ccccc3)cc2)Oc2cc(C#C[C@@H](C)O)ccc2S1(=O)=O`: the AC50 in test [1] is 21700 nM. Still for that read-out and setting: then `C[C@H](O)C#Cc1ccc2c(c1)O[C@@H](CN(C)Cc1ccc(-c3ccccc3)cc1)[C@@H](C)CN([C@@H](C)CO)S2(=O)=O`, with 22000 nM. For `CNC[C@@H]1Oc2cc(Br)ccc2S(=O)(=O)N([C@@H](C)CO)C[C@@H]1C`, in test [2], the activity change, negative = cytotoxic was -16.1% (inactive). On to `Cc1cccc(-c2ccc(CN(C)C[C@@H]3Oc4cc(C#C[C@@H](C)O)ccc4S(=O)(=O)N([C@@H](C)CO)C[C@@H]3C)cc2)c1`, for which, in test [1], the concentration at half-maximal activity (AC50) is 1530 nM. In the case of `Cc1ccccc1-c1ccc(CN(C)C[C@@H]2Oc3cc(C#C[C@@H](C)O)ccc3S(=O)(=O)N([C@@H](C)CO)C[C@@H]2C)cc1`, the AC50 in test [1] is 1890 nM. In the case of `C[C@H](O)C#Cc1ccc2c(c1)O[C@H](CN(C)Cc1ccc(-c3ccccc3)cc1)[C@H](C)CN([C@@H](C)CO)S2(=O)=O`, the activity change, negative = cytotoxic in test [2] was -11.3% (inactive). Turning to `C[C@H](O)C#Cc1ccc2c(c1)O[C@@H](CN(C)Cc1ccc(-c3ccccc3)cc1)[C@H](C)CN([C@H](C)CO)S2(=O)=O`, in test [1], the AC50 was 26100 nM.

On to `C[C@@H](O)C#Cc1ccc2c(c1)O[C@@H](CN(C)Cc1ccncc1)[C@@H](C)CN([C@@H](C)CO)S2(=O)=O`, for which, in test [2], the activity change, negative = cytotoxic is -12% (inactive).

Turning to `COc1ccc(-c2ccc3c(c2)O[C@@H](CN(C)Cc2ccc(-c4ccccc4)cc2)[C@@H](C)CN([C@@H](C)CO)S3(=O)=O)cc1`, in test [1], the AC50 is > 52000 nM (inactive).

Turning to `C[C@@H]1CN([C@H](C)CO)S(=O)(=O)c2ccc(C#C[C@@H](C)O)cc2O[C@H]1CN(C)Cc1ccc(-c2ccccc2)cc1`, the activity change, negative = cytotoxic in test [2] was -10.1% (inactive). Take `C[C@@H](O)C#Cc1ccc2c(c1)O[C@@H](CN(C)Cc1ccc(-c3ccc(Cl)cc3)cc1)[C@@H](C)CN([C@@H](C)CO)S2(=O)=O`: the AC50 in test [1] was 1260 nM.

For the compound `C[C@H](O)C#Cc1ccc2c(c1)O[C@H](CN(C)Cc1ccc(-c3ccccc3)cc1)[C@@H](C)CN([C@@H](C)CO)S2(=O)=O`, the AC50 in test [1] is 7120 nM. Turning to `C[C@@H](O)C#Cc1ccc2c(c1)O[C@@H](CN(C)S(=O)(=O)c1ccc(-c3ccccc3)cc1)[C@@H](C)CN([C@@H](C)CO)S2(=O)=O`, the activity change, negative = cytotoxic in test [2] was -12.1% (inactive).

Turning to `C[C@H]1CN([C@@H](C)CO)S(=O)(=O)c2ccc(C#CC(C)(C)O)cc2O[C@H]1CN(C)Cc1ccc(-c2ccccc2)cc1`, the AC50 in test [1] is 18000 nM.

As to `C[C@@H](O)C#Cc1ccc2c(c1)O[C@@H](CN(C)Cc1ccc(-c3ccccc3)cc1)[C@@H](C)CN([C@@H](C)CO)S2(=O)=O`, the AC50 in test [1] is 3610 nM and 2940 nM. In the case of `CO[C@H]1CN(C)C(=O)c2ccc(NC(=O)c3ccc(F)cc3)cc2OC[C@H](C)N(C(=O)c2ccc(F)cc2)C[C@@H]1C`, the activity change, negative = cytotoxic in test [2] was 1.97% (inactive). Same read-out and setting: the figure for `C[C@@H](O)C#Cc1ccc2c(c1)O[C@@H](CN(C)Cc1cccnc1)[C@@H](C)CN([C@@H](C)CO)S2(=O)=O` is 2.11% (inactive). As for `COc1cccc(-c2ccc(CN(C)C[C@@H]3Oc4cc(C#C[C@@H](C)O)ccc4S(=O)(=O)N([C@@H](C)CO)C[C@@H]3C)cc2)c1`, the AC50 in test [1] is 884 nM.
